Screening results deposited in PubChem by several laboratories.
This is a sample that favours compounds with a hit; in the whole collection about 4.8% have one here.
pPAFAH inh – pPAFAH (human) enzyme inhibition. actives 1.5% (n = 330,000). recombinant pPAFAH, FP-rhodamine probe fluorescence polarization. inhibition, % at 3.39 µM;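 active means inhibition above the mean inhibition across the screen plus 3 SD, cut at about 25% in these data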;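 further: inhibitors block binding of the rhodamine activity-based probe so polarization drops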
Target sequence (Q13093 whole entry, looked up): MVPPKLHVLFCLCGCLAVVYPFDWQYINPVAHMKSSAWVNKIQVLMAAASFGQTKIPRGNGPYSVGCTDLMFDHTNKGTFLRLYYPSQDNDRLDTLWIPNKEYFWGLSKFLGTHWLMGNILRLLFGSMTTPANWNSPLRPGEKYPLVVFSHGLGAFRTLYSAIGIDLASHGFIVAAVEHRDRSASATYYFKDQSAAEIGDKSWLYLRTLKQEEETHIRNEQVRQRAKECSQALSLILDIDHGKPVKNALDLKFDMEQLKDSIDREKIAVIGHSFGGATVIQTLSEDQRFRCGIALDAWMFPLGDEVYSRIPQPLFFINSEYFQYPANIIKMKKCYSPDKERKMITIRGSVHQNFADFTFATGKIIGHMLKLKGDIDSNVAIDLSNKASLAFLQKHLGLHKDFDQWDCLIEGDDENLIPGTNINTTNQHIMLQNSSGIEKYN
GRIN3A LBD mod – modulators (binders) of human NR3A ligand-binding domain; NR3A LBD differential scanning fluorimetry, Tm shift; 0% = protein alone, 100% = glycine-bound protein; actives 2.5% (n = 340,000); Tm shift relative to glycine control, % at 25 µM;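 active means melting temperature shift of at least 10% of the positive control shift, at one fixed dose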
PAFAH1B2 FP inh – PAFAH1B2 (human) inhibition; actives 1.2% (n = 340,000); AID 492953; recombinant PAFAH1B2, FP-rhodamine activity probe, fluorescence polarization; inhibition, % at 3.39 µM; P68402;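 active means inhibition above the mean of all tested compounds plus 3 SD, cut at about 24% in these data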
Target sequence (P68402 whole entry, looked up): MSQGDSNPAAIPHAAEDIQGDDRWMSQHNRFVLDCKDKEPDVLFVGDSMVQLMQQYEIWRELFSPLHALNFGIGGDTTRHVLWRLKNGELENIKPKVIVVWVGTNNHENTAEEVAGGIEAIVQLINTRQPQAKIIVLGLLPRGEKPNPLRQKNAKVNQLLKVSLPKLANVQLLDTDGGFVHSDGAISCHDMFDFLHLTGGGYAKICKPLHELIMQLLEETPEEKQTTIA
UCH37 DUB inh – human UCH37 deubiquitinating enzyme inhibition. Q9Y5K5. purified proteasome/UCH37, Ub-AMC cleavage fluorescence. inhibition, % (concentration not given with the values). actives 0.33% (n = 330,000);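 active means mean inhibition over replicate wells above about 20%, limit read from the data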
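Material: Human UCH37 enzyme supplied as purified proteasome complex | Schedule: 30 min preincubation with enzyme, 25 min cleavage at room temperature | Detection: AMC fluorescence 355/460 nm | Measure: % inhibition of Ub-AMC cleavage fluorescence | Controls: Wells without proteasome as full block, compound-free enzyme plus substrate as uninhibited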
PAFAH2 FP inh – inhibitors of human PAFAH2 | recombinant PAFAH2, FP-rhodamine activity probe, fluorescence polarization | inhibition, % at 3.39 µM | actives 0.99% (n = 340,000) | AID 492956;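 active means inhibition above the mean over all tested compounds plus 3 SD, cut at about 30% in these data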;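 further: inhibitors block probe labeling of enzyme so polarization drops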
PAFAH1B3 FP inh – blocks human PAF acetylhydrolase 1B catalytic subunit 3; Q15102; recombinant PAFAH1B3, FP-rhodamine probe, fluorescence polarization; inhibition, % at 3.39 µM; actives 0.28% (n = 340,000);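 active means inhibition above the screen-wide average of all tested compounds plus 3 SD, cut at about 25% in these data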
A number is an active result; - = inactive; . = no result shown.

SMILES	pPAFAH inh	GRIN3A LBD mod	PAFAH1B2 FP inh	UCH37 DUB inh	PAFAH2 FP inh	PAFAH1B3 FP inh
Cc1occc1C(=O)Nc1ccc2c(c1)OCCO2	-	-	-	-	-	-
COc1cc(C=NNC(=O)CC2(C)OCCCO2)ccc1OCc1ccccc1	.	.	.	-	.	.
CCCCOc1ccc(S(=O)(=O)Nc2ccc(NC(C)=O)cc2)cc1	-	-	-	-	-	-
O=[N+]([O-])c1ccc(Cl)c(C=NN2CCN(c3ccccc3)CC2)c1	.	.	.	-	.	.
CCOC(=O)C(=NNc1ccccc1)P(=O)(c1ccccc1)c1ccccc1	.	.	.	-	.	.
CC(/C=C/c1ccco1)=N\NC(=O)c1cc(Cl)ccc1O	32	-	-	.	-	-
Oc1ccc(Br)cc1-c1cc(-c2ccco2)[nH]n1	-	19	-	-	-	-
CC(/C=C1\SC(=S)N(CCC(=O)Nc2ccc(O)cc2)C1=O)=C\c1ccccc1	-	14.2	-	-	-	-
COc1cccc([C@@H]2CC=C(C(=O)O)[C@H](c3ccccc3F)N2S(=O)(=O)c2ccc(C)cc2)c1	-	-	-	-	-	-
C=CCOn1c(=O)c(-c2ccc(OC)cc2)[n+]([O-])c2ccccc21	32.8	-	-	-	-	-
CCCCC1=CC2=CC(=O)C(C)(OC(=O)CC)C(=O)C2=CN1c1ccccc1 (stereo not given)	-	-	-	-	-	-
C/C(CC(=O)Nc1ccc(Cl)c(C(F)(F)F)c1)=N\NC(=O)c1cc2ccccc2cc1O	-	30	-	.	-	-
Cc1nc2ccc(NC(=O)c3ccc(C)c(S(=O)(=O)N4CCOCC4)c3)cc2s1	-	13	-	-	-	-
Cc1occc1C(=O)NC(C)C12CC3CC(CC(C3)C1)C2 (stereo not given)	-	-	-	-	-	-
Cc1ccc(Nc2nc(-c3c(C)nc4ccccn34)cs2)cc1	27.8	-	-	-	-	-
O=C(CSc1nccn1-c1ccc(Cl)cc1)N1CCCc2ccccc21	-	-	25	-	-	-
COc1ccc(NC(=O)CSc2nnnn2-c2ccc(F)cc2)cc1	-	13.6	-	-	-	-
Cc1ccc(NC(=O)C2CCN(S(=O)(=O)c3c(C)noc3/C=C/c3ccco3)CC2)nc1	-	-	-	-	-	-
O=[N+]([O-])c1cc(-c2ccc(C(=S)N3CCOCC3)o2)ccc1Cl	-	-	-	21	-	-
CC(C)(C)N=C1SCC(C)(C=NO)S1 (stereo not given)	.	.	.	-	.	.
COc1ccc(/C=C/c2nc(-c3ccccc3O)n[nH]2)cc1OC	-	27	-	-	-	-
O=C(Nc1ccc(Cl)cc1)Nc1ccccc1Sc1ncc([N+](=O)[O-])s1	-	12.8	-	.	-	-
COc1cc(C2Nc3cccc4cccc(c34)N2)cc(OC)c1OC(C)=O	-	-	-	-	-	31.8
Cc1ccc(C(=O)ON=C2CCS(=O)(=O)c3sccc32)cc1	.	.	.	-	.	.
Cc1cc(C(=O)NN=Cc2cccn2C)n[nH]1	.	.	.	-	.	.
SMILES	pPAFAH inh	GRIN3A LBD mod	PAFAH1B2 FP inh	UCH37 DUB inh	PAFAH2 FP inh	PAFAH1B3 FP inh
Cc1cccc2cc(CN(C(=S)NCC(C)C)C3CCCC3)c(=O)[nH]c12	-	13.1	-	-	-	-
Cc1ccc(C=NNC(=O)c2cc(C)oc2C)cc1	.	.	.	-	.	.
Cc1cc(N)c2cc(NC(=O)/C=C/c3ccccc3Cl)ccc2n1	-	18	-	-	-	-
CC(=NNC(=O)C(C)n1nc(C)c([N+](=O)[O-])c1C)c1ccc(OCC(N)=O)cc1 (stereo not given)	.	.	.	-	.	.
CCCCN(CCCC)S(=O)(=O)c1ccc(NS(=O)(=O)c2ccc(NC(C)=O)cc2)cc1	-	13	-	-	-	-
CC(Cn1cnc([N+](=O)[O-])n1)=NNC(=O)COc1c(Cl)cc(Cl)cc1Cl	.	.	.	-	.	.
O=C(NN=Cc1ccc([N+](=O)[O-])o1)C1CC1	.	.	.	-	.	.
O=C(OCCN=C1NS(=O)(=O)c2ccccc21)C1CC(=O)N(c2ccc(Cl)cc2)C1 (stereo not given)	-	24.0	-	-	-	-
O=C(c1ccc(S(=O)(=O)N2CCCC2)cc1)N1CCCCC1	-	-	-	-	-	-
O=C(OCc1cc(=O)n2ccsc2n1)c1ccccc1O	-	-	-	-	-	-
COc1cc(/C=C/C(=O)OCC(=O)NC(=O)NC2CCCC2)ccc1OCC#N	.	-	-	-	-	-
CC(=O)c1c(C)[nH]c(C(=O)OCC(=O)Nc2cc(S(=O)(=O)N3CCCC3)ccc2Cl)c1C	-	-	-	-	-	-
O=C(c1ccccc1)c1ccc(C(=O)N2CCCC(C(F)(F)F)C2)cc1 (stereo not given)	-	-	-	-	-	-
O=C(Nc1ccc(Cl)cc1)c1nc[nH]c1C(=O)NCc1ccccc1	-	24.4	-	-	-	-
COC(=S)NC(=NS(=O)(=O)c1ccc(Cl)cc1)c1ccccc1	.	.	.	-	.	.
Cc1cc(C)n(C(=O)CNc2cccc(Cl)c2C)n1	-	10	-	-	-	-
Cc1ccc(-c2nnc(SCC(=O)NN=Cc3cccs3)n2-c2ccc(C)cc2)cc1	.	.	.	-	.	.
CCOC(=O)C1=C(CC)Nc2ccccc2N=C1NC(=O)c1cc(S(=O)(=O)N2CCOCC2)ccc1C	-	-	-	-	-	-
Cc1sc(NN=Cc2cccnc2)nc1-c1ccc(Cl)cc1	.	.	.	-	.	.
COc1ccc(N/C=C/C(=O)c2cc(OC)c(OC)c(OC)c2)cc1	-	30	-	-	-	-
O=C(N/N=C/c1ccc(F)cc1)c1cccc(NC(=O)c2ccc(F)cc2)c1	-	33	-	.	-	-
O=C(Cn1cc(C(F)(F)F)ccc1=O)Nc1ccccc1	-	-	-	-	-	-
CC(=NNc1ccc(C)c(Cl)c1)c1ccncc1	.	.	.	-	.	.
COc1ccc(OC)c(NC(=O)C(=O)C=C(O)c2cc(OC)ccc2OC)c1	.	.	.	-	.	.
COC(=O)CCCCC(=O)C1C(=O)CC(C)(C)C(C(=O)OC)C1=O (stereo not given)	-	12	-	-	-	-
SMILES	pPAFAH inh	GRIN3A LBD mod	PAFAH1B2 FP inh	UCH37 DUB inh	PAFAH2 FP inh	PAFAH1B3 FP inh
CCN(CC)c1ccc([N+](=O)[O-])cc1C=NNC(=O)CC#N	.	.	.	-	.	.
CCOc1ccc2nc(NC(=O)c3ccc(OC)c(S(=O)(=O)N4CCOCC4)c3)sc2c1	-	-	-	-	-	-
CCOc1ccccc1C(=O)NCC(=O)NNC(=O)c1cccc(S(=O)(=O)Nc2ccc(OC)cc2)c1	26.4	-	-	-	-	-
O=C(CN1CCOCC1)NN=C/C(Br)=C\c1ccccc1	.	.	.	-	.	.
Cc1ccc(CS(=O)(=O)CCC(=O)NCCc2ccccc2)cc1	24.6	-	-	-	-	-
COc1ccc(NS(=O)(=O)c2cccc(C(=O)NNC(=O)c3ccc(O)c(Cl)c3)c2)cc1	-	-	-	-	-	-
O=C(/C=N/O)Nc1ccc2sc3ccccc3c2c1	33	34	42	.	47	62
NC(=O)c1sc2nc3c(c(-c4ccc(Cl)cc4)c2c1N)CCCC3	29.6	-	-	-	-	-
O=C(O)CCCCCCCCCCCc1ccccc1	25	-	55	-	-	-
CN1C(=O)c2ccc(NC(=O)c3cccc4ccccc34)cc2C1=O	-	18	-	-	-	-
